Measurements from different studies.
Protocols differ between the studies behind these lines.
TNKS2: Poly [ADP-ribose] polymerase tankyrase-2 (TNKS2, Homo sapiens, UniProt Q9H2K2)
FLT3 ITD: Receptor-type tyrosine-protein kinase FLT3 (FLT3, Homo sapiens, UniProt P36888, ITD)
TOP2A: DNA topoisomerase 2-alpha (TOP2A, Homo sapiens, UniProt P11388)
HTR2B: 5-hydroxytryptamine receptor 2B (HTR2B, Homo sapiens, UniProt P41595)

SMILES | target | observed | mode | technique | IC50
COc1cc(-c2ccccc2)ncc1C(=O)Nc1ccc2c(=O)[nH]c(-c3ccc(C(C)(C)O)cc3)nc2c1 | TNKS2 | enzyme activity | inhibitor | – | 3.46 nM
CN(C)CCNC(=O)c1ccc(-c2nc3ccc4[nH]ncc4c3c3c2CCCC3)c(F)c1 | FLT3 ITD | enzyme activity | inhibitor | – | 112 nM
CNc1cccc(Nc2nc(-c3ccncc3)nc3c2CNCC3)c1 | TOP2A | enzyme activity | inhibitor | – | 160000 nM
Cc1n[nH]c2ccc3nc(-c4ccc(C(=O)NCCN(C)C)cc4F)c4c(c3c12)CCCCC4 | Receptor-type tyrosine-protein kinase FLT3 (FLT3, Homo sapiens, UniProt P36888) | enzyme activity | inhibitor | – | 138 nM
Cn1cc(C2=C(c3cn(CCCSC(=N)N)c4ccccc34)C(=O)NC2=O)c2ccccc21 | Mitogen-activated protein kinase kinase kinase 8 (MAP3K8, Homo sapiens, UniProt P41279) | enzyme activity | inhibitor | – | 11000 nM
C=CCn1c(=O)c2cnc(Nc3ccc(N4CCN(C)CC4)cc3)nc2n1-c1ccc2c(n1)[C@@](O)(CC)CC2 | Serine/threonine-protein kinase PLK1 (PLK1, Homo sapiens, UniProt P53350) | target engagement in cells | – | BRET | > 10000 nM
CN(C)CCNC(=O)c1ccc(-c2nc3ccc4[nH]ncc4c3c3c2CCC3)cc1 | FLT3 ITD | enzyme activity | inhibitor | – | 659 nM
CN1CCC(CNc2ccc3ncc(-c4cccc(OC(F)(F)F)c4)n3n2)CC1 | HTR2B | calcium signal | antagonist | – | 2810 nM
CNC(=O)c1ccc(C(=O)Nc2ccc3c(=O)[nH]c(-c4ccc(C(C)(C)O)cc4)nc3c2)cc1 | TNKS2 | enzyme activity | inhibitor | – | 30.4 nM
Cc1n[nH]c2ccc3nc(-c4ccc(C(=O)NCCN(C)C)cc4)c4c(c3c12)CCCCC4 | Receptor-type tyrosine-protein kinase FLT3 (FLT3, Homo sapiens, UniProt P36888, D835Y) | enzyme activity | inhibitor | – | 34 nM
CC(C)(O)c1ccc(-c2nc3cc(NC(=O)c4ccc(-c5ccccc5)nc4)ccc3c(=O)[nH]2)cc1 | TNKS2 | enzyme activity | inhibitor | – | 10.6 nM
CCCCCCC#Cc1cncc(-c2nnc(SCc3cc([N+](=O)[O-])cc([N+](=O)[O-])c3)n2CCOC2OC(CN)C(O)C2O)c1 (stereo not drawn) | mraY (Staphylococcus aureus, UniProt Q2FZ93) | enzyme activity | inhibitor | – | 78000 nM
CN(C)CCNC(=O)c1ccc(-c2nc3ccc4[nH]ncc4c3c3c2CCCCC3)cc1 | Receptor-type tyrosine-protein kinase FLT3 (FLT3, Homo sapiens, UniProt P36888, F691L) | enzyme activity | inhibitor | – | 287 nM
Cc1cc(-c2ccccc2)nnc1NCCN1CCOCC1 | HTR2B | calcium signal | antagonist | – | 6200 nM
Fc1ccccc1Nc1nc(-c2ccncc2)nc2c1CNCC2 | TOP2A | enzyme activity | inhibitor | – | 4500 nM
